NF-kB neuron act = compounds increasing NF-kB expression in human neuronal cells. NF-kB reporter expression; active compounds read high. 190,000 compounds, 1.6% hits. fold change at 12.5 µM; in the data active means fold change above about 3.3
STAT1 blocker = inhibitors of IFN-gamma induced STAT1 signaling; AID 920; 200,000 compounds, 0.35% hits; inhibition, % at 5.5 µM; NIH 3T3 STAT1-luciferase reporter, luminescence;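 active means inhibition above a set limit, the mean inhibition across all tested compounds plus 3 SD, cut at about 34% in these data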
STAT3 activator = STAT3 signaling activation; U3A cells, IL-6 STAT3-luciferase reporter, luminescence; 100% = signal with IL-6 EC80 alone; activation (% of control), % at 5.6 µM; 190,000 compounds, 0.91% hits; AID 871;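 active means activation above the screen-wide mean of compound activation plus 3 SD, cut at about 130% in these data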
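Material: STAT1-lacking human U3A cells, STAT3 luciferase reporter | Benchmarks: IL-6-only wells as 100% reference | Probe or stimulus: IL-6 (33 ng/mL) | Timing: Compound 1 h, then IL-6 6 h at 37 °C | Detection: Luminescence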
STAT3 blocker = inhibitors of IL-6 induced STAT3 signaling | U3A cells, IL-6 STAT3-luciferase reporter, luminescence; host cell line lacks STAT1 | inhibition, % at 5.5 µM | 190,000 compounds, 0.89% hits | AID 862;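 active means inhibition above the mean inhibition across all screened compounds plus 3 SD, cut at about 44% in these data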
STAT1 activator = STAT1 signaling activation; NIH 3T3 STAT1-luciferase reporter, IFN-gamma, luminescence; 100% = IFN-gamma alone, no compound; activation (% of control), % at 5.5 µM; 200,000 compounds, 2.6% hits; AID 932;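 active means activation above the screen-wide mean activation plus 3 SD, cut at about 130% in these data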
APP 5'UTR act = activates APP 5'UTR luciferase reporter. SH-SY5Y APP 5'UTR luciferase reporter, luminescence; zero percent = DMSO vehicle wells. activation, % at 2 µM. 190,000 compounds, 1% hits. AID 1276;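 active means activation above a set limit, based on mean plus 3 SD of controls, cut at about 140% in these data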
STAT1 activ conf = confirmation of STAT1 signaling activators | NIH 3T3 STAT1-luciferase reporter, IFN-gamma potentiation, luminescence; 100% = IFN-gamma EC80 alone, no compound | activation (% of control), % at 5.7 µM | 1,200 compounds, 97% hits | shares compounds with STAT1 activator;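 active means activation above a set limit carried over from the earlier primary STAT1 screen, cut at about 140% in these data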
NFkB act STAT1ct = activates NF-kappaB, counter-screen to STAT1 activators; shares compounds with STAT1 activator; HEK293T NF-kB luciferase reporter, TNF-alpha stimulated, luminescence; 100% = TNF-alpha with vehicle only; activation (% of control), % at 5.7 µM; 1,200 compounds, 43% hits; AID 1306;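 active means activation above the mean of solvent-only control wells plus 3 SD, set per campaign, cut at about 130% in these data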;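 further: TNF-alpha given at a submaximal dose yielding about 80% of full reporter signal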
STAT3 act STAT1c = activates human STAT3, counter-screen to STAT1 activators | shares compounds with STAT1 activator | U3A cells STAT3-luciferase reporter, IL-6, luminescence; cells lack STAT1; 100 = IL-6 alone, no compound effect | activation (% of control), % at 5.7 µM | 1,200 compounds, 46% hits | AID 1316;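 active means activation above the solvent-only control well mean plus 3 SD, set per plate batch, cut at about 110% in these data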;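 further: higher means more STAT3 reporter activation so hits are non-selective activators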
Hits are given with their value; - = inactive; . = no result shown. The list is not random: actives were taken first. Their share in the collection is about 4.9%.

SMILES	NF-kB neuron act	STAT1 blocker	STAT3 activator	STAT3 blocker	STAT1 activator	APP 5'UTR act	STAT1 activ conf	NFkB act STAT1ct	STAT3 act STAT1c
COC(=O)c1ccc(NC(=O)Cc2ccc(C)cc2)cc1	-	-	-	-	-	-	.	.	.
O=c1/c(=C/c2ccccn2)sc2nc3ccccc3n12	4.8	-	-	-	184	-	289	138	158
COc1ccc(-c2ccc3ccccc3n2)cc1OC	3.3	-	-	-	170.2	142.9	194.6	135.6	111.2
COC(=O)c1sc(NC(=O)c2cc3c(s2)CCCC3)nc1C	5.7	-	-	-	155.0	-	201.5	-	111.1
CCOC(=O)c1ccc(NC(=S)NCCc2ccc(F)cc2)cc1	-	-	-	-	-	-	.	.	.
Cc1cccc(N2C(=O)CSC23CCCCC3)c1	-	-	-	-	-	-	.	.	.
c1ccc(-n2ncc3c2ncn2cnnc32)cc1	-	-	-	-	-	-	.	.	.
Cc1c(-c2nc(N)nc(Nc3ccccc3)n2)oc2ccccc12	-	-	-	-	164	154	211	148	-
Cc1ccc2c(c1)-c1nc3ccccc3cc1C2=NC1CCCCC1	3.68	-	-	-	172.5	-	201.1	-	123.1
CCn1c(C)cc(/C=C2/SC(=S)N(CC(=O)O)C2=O)c1C	-	-	-	-	-	-	.	.	.
COC(=O)C1=C(C)NC(=O)NC1c1cccc(OC)c1OCc1ccccc1 (stereo not drawn)	-	-	-	-	-	-	.	.	.
O=C(Nc1nc2ccccc2[nH]1)c1cccc([N+](=O)[O-])c1	.	-	-	-	156	-	169	-	120
CCOc1ccc2nc(NC(=S)N(C)C)sc2c1	12	-	-	-	183	167	293	134	-
COc1c(C)cccc1C(=O)Nc1ccc(N2CCOCC2)c(Cl)c1	6.1	-	-	-	152	154	199	-	-
CCC(=O)N1CCN(c2ccc(NC(=O)c3ccccc3)cc2)CC1	-	-	-	-	-	-	.	.	.
O=C1OC(Cc2ccccn2)C(O)=C1C1=NCCCCN1 (stereo not drawn)	-	-	-	-	152.0	-	150.6	-	114.4
Cc1ccc2cc3c(N)[nH]nc3nc2c1	-	-	-	-	-	-	.	.	.
CCOC(=O)CSc1nc2ccc(C)cc2cc1C#N	4.28	-	-	-	157.4	.	220.8	141.7	-
CN(C)C(=S)Nc1nc2ccccc2s1	9.1	-	-	-	165	-	170	138	-
Cc1ccccc1C(=O)NC(=S)Nc1ccc2[nH]c(=O)[nH]c2c1	-	-	-	-	-	-	.	.	.
Nc1nc(-c2ccccc2)nc2sc3c(c12)CCCC3	11	-	-	-	191	180	249	136	139
O=C1OC(Cc2ccccn2)C(O)=C1C1=NCCCN1 (stereo not drawn)	-	-	-	-	-	-	.	.	.
COc1ccccc1NS(=O)(=O)c1cc(NC(=O)c2ccncc2)ccc1N1CCCC1	-	-	-	-	-	-	.	.	.
Cc1cc(C)c(NC(=O)c2ccccc2C(=O)c2ccccc2)c(C)c1	-	-	-	-	-	-	.	.	.
CSc1nc(-c2ccccc2)nc(SC)c1C(C)=O	-	-	-	-	-	-	.	.	.
SMILES	NF-kB neuron act	STAT1 blocker	STAT3 activator	STAT3 blocker	STAT1 activator	APP 5'UTR act	STAT1 activ conf	NFkB act STAT1ct	STAT3 act STAT1c
COc1ccc2oc(=Nc3ccccc3)c(-c3nc4ccccc4[nH]3)cc2c1	4.18	-	-	-	161.2	137.7	164.4	-	137.9
Cc1[nH]n2c(=O)c3c(nc2c1-c1ccc(F)cc1)CCCC3	-	-	-	-	-	-	.	.	.
Oc1ccc(-c2csc(Nc3ncccn3)n2)c(O)c1	8.09	-	-	-	175.9	154.5	215.8	144.4	-
O=C1c2cccc3cccc(c23)C(=O)N1c1ccncc1	-	-	-	-	-	-	.	.	.
CCOC(=O)c1sc2nc(-c3ccccc3)ccc2c1N	-	-	-	-	174	174	272	-	-
O=C(CSc1nc2ccccc2c(=O)n1NC(=O)c1ccccc1)c1ccccc1	-	-	-	-	151	-	159	-	125
CCNC(=S)N1CCCC(C(N)=O)C1 (stereo not drawn)	-	-	-	-	-	-	.	.	.
Clc1ccc(-c2nnc(SCc3nc4ccccc4[nH]3)o2)c(Cl)c1	-	-	-	-	-	-	.	.	.
Cc1ccc(C(=O)/C=C/Nc2cccc([N+](=O)[O-])c2)o1	5.45	-	-	-	153.3	-	187.4	-	-
COC(=O)c1ccccc1-n1cccc1C(=O)NP(=O)(N1CCOCC1)N1CCOCC1	-	-	-	-	-	-	.	.	.
Cc1cc(C)n(C(=O)c2ccc(C)c(S(=O)(=O)N3CCCC3)c2)n1	-	-	-	-	-	-	.	.	.
O=C(Nc1cccc(-c2cnc3ccccc3n2)c1)c1ccco1	-	-	-	-	-	.	.	.	.
Brc1ccc(-c2nnc(-c3ccco3)o2)cc1	-	-	-	-	155	-	181	-	-
O=C(Cn1cnc2ccccc2c1=O)c1ccc(Cl)cc1	.	-	-	-	155.0	-	148.3	-	-
O=[N+]([O-])c1ccc(C2=Nc3cc(Cl)ccc3OC2)cc1	-	-	-	-	-	-	.	.	.
Nc1c(C(=O)c2ccccc2)oc2ccc(Br)cc12	4	-	-	-	155	-	188	136	130
CC(C)(C)c1ccc(C(=O)Nc2ccc([N+](=O)[O-])cn2)cc1	-	-	-	-	151	-	213	135	-
N#C/C(=N\Nc1cccc(Cl)c1)C(=O)c1ccccc1	-	-	-	-	-	-	.	.	.
COc1cc(OC)nc(-n2ncc(Br)c(Br)c2=O)n1	-	-	-	-	240	-	273	-	-
O=C(NC(=S)Nc1ccccn1)c1ccc([N+](=O)[O-])cc1	-	-	-	-	182	-	191	-	-
Cc1cc(OC(=O)c2ccc(S(=O)(=O)N3CCOCC3)cc2)c([N+](=O)[O-])c(=O)[nH]1	-	-	-	-	-	-	.	.	.
S=c1[nH]nc(-c2cccs2)n1/N=C/c1c(Cl)cccc1Cl	-	-	-	-	-	-	.	.	.
Cc1ccc(/C=N/N=C/c2ccc(C)s2)s1	10	-	-	-	177	178	238	-	-

Assay outcomes (PubChem BioAssay)
